{"source": "ChEMBL document CHEMBL4011638", "about": "“Semisynthetic Flavone-Derived Antimicrobials with Therapeutic Potential against Methicillin-Resistant Staphylococcus aureus (MRSA)” (J Med Chem, 2017)", "key": {"Staphylococcus aureus [1]": {"system": "Staphylococcus aureus", "experiment": "Antibacterial activity against Staphylococcus aureus DM4001R after 24 hrs by broth microdilution method", "type": "functional", "summary_of_the_method": "(§1)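 Broth microdilution per CLSI in cation-adjusted Mueller−Hinton broth, in tubes. Compounds dissolved in H2O or DMF, then diluted in PBS to 1000 μg/mL stocks. Serial 2-fold dilutions were made, with final DMF 2.5%. Organisms were grown on TSA at 35 °C for 20 h and adjusted to ~5× 10^5 CFU/mL. Tubes were incubated at 35 °C for 24 h. MIC was the lowest concentration with no visible growth versus control. Biological replicates.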"}, "Staphylococcus aureus [2]": {"system": "Staphylococcus aureus", "experiment": "Bactericidal activity against methicillin-resistant Staphylococcus aureus DM21455 assessed as log reduction in bacterial count at 2 times MIC up to 30 mins by time kill assay", "type": "functional", "summary_of_the_method": "(§2)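 Time-kill. Starting inoculum 10^5−10^6 CFU/mL, exposed to 0.5×, 1×, 2× and 4× MIC at 35 °C. Colonies were counted after 24 h at 35 °C and CFU/mL calculated. Biological replicates.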"}, "Lipid bilayer [3]": {"system": "Lipid bilayer", "experiment": "Membrane permeabilization activity in DOPE/DOPG large unilamellar liposomes assessed as leakage of calcein at 1:4 compound to lipid ratio by fluorescence assay", "summary_of_the_method": "(§3)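 Calcein-loaded 100 nm LUVs of DOPE/DOPG (3:1, w/w), made by film hydration in 80 mM calcein, 100 mM NaCl, 50 mM HEPES, 0.3 mM EDTA, pH 7.4. Liposomes 50 μM, 0.5% DMF, room temperature. Read at ex 490/em 520 nm every 2 min for 30 cycles. % leakage normalized to 0.1% Triton X-100 (100%) and 0.5% DMF (0%). Biological replicates.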"}, "Staphylococcus aureus [4]": {"system": "Staphylococcus aureus", "experiment": "Bactericidal activity against methicillin-resistant Staphylococcus aureus DM9808R assessed as log reduction in bacterial count at 4 times MIC up to 2 hrs by time kill assay", "type": "functional", "summary_of_the_method": "as §2"}, "[5]": {"experiment": "Cytotoxicity in human Corneal fibroblasts assessed as LDH release at 30 uM after 24 hrs", "type": "cell-based", "details": "corneal fibroblast", "summary_of_the_method": "(§4)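 Human corneal fibroblasts are exposed to test samples for 24 h, and cytotoxicity is read as LDH leakage into the medium. Biological replicates.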"}, "[6]": {"experiment": "Cytotoxicity against human Corneal fibroblasts assessed cell viability at 100 uM after 24 hrs by Cell Titer-Glo luminescent assay", "type": "cell-based, Corneal fibroblast", "details": "read-out: Activity", "summary_of_the_method": "(§5)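 ATP luminescence viability in human corneal fibroblasts, ~10000 cells per well, duplicate wells. After 24 h exposure the plate is equilibrated 0.5 h at 22 °C before Cell Titer-Glo addition and luminescence read. 1% Triton X-100 serves as positive control, medium-treated cells as negative control. Biological replicates.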"}, "Staphylococcus aureus [7]": {"system": "Staphylococcus aureus", "experiment": "Induction of plasma membrane permeability in methicillin-resistant Staphylococcus aureus DM9808R assessed as increase in fluorescence intensity at 12.5 ug/ml measured every 1 sec for 50 mins by SYTOX green dye based fluorimetric assay", "type": "functional", "summary_of_the_method": "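Exponential-phase MRSA DM9808R grown on TSA, washed twice and resuspended in PBS (10 mM, pH 7) to OD600 0.2. Cells were loaded with 0.3 μM SYTOX Green in the dark until fluorescence stabilized. Test samples were then added (final DMF 0.5%). Fluorescence at ex 504/em 523 nm was recorded every 1 s for 50 min. Biological replicates.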"}, "Bacillus cereus": {"system": "Bacillus cereus", "experiment": "Antibacterial activity against Bacillus cereus ATCC 11778 after 24 hrs by broth microdilution method", "type": "functional", "details": "ATCC 11778, 24 h", "summary_of_the_method": "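MIC by CLSI broth microdilution in cation-adjusted Mueller–Hinton broth, tubes. Compounds in H2O or DMF, diluted in PBS to 1000 μg/mL stocks, then serial 2-fold dilutions (final DMF 2.5%). Inoculum ~5×10^5 CFU/mL from TSA plates grown 35 °C 20 h. Incubation 35 °C 24 h; MIC = no visible growth vs control. Biological replicates.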"}, "Staphylococcus aureus [8]": {"system": "Staphylococcus aureus", "experiment": "Antibacterial activity against methicillin-sensitive Staphylococcus aureus DM4299 after 24 hrs by broth microdilution method", "type": "functional", "details": "DM4299, 24 h", "summary_of_the_method": "as §1"}, "Staphylococcus aureus [9]": {"system": "Staphylococcus aureus", "experiment": "Antibacterial activity against methicillin-resistant Staphylococcus aureus DM 9808R after 24 hrs by broth microdilution method", "type": "functional", "summary_of_the_method": "as §1"}, "[10]": {"experiment": "Cytotoxicity in human Corneal fibroblasts assessed as LDH release at 80 uM after 24 hrs", "type": "cell-based", "details": "corneal fibroblast", "summary_of_the_method": "as §4"}, "Staphylococcus aureus [11]": {"system": "Staphylococcus aureus", "experiment": "Antibacterial activity against methicillin-sensitive Staphylococcus aureus ATCC 29737 after 24 hrs by broth microdilution method", "type": "functional", "details": "ATCC 29737, 24 h", "summary_of_the_method": "as §1"}, "Staphylococcus aureus [12]": {"system": "Staphylococcus aureus", "experiment": "Antibacterial activity against methicillin-resistant Staphylococcus aureus DB68004 after 24 hrs by broth microdilution method", "type": "functional", "details": "DB68004, 24 h", "summary_of_the_method": "as §1"}, "Staphylococcus aureus [13]": {"system": "Staphylococcus aureus", "experiment": "Antibacterial activity against methicillin-resistant Staphylococcus aureus DB57964 after 24 hrs by broth microdilution method", "type": "functional", "details": "DB57964, 24 h", "summary_of_the_method": "as §1"}, "Staphylococcus aureus [14]": {"system": "Staphylococcus aureus", "experiment": "Bactericidal activity against methicillin-resistant Staphylococcus aureus DM21455 up to 4 hrs by time kill assay", "type": "functional", "summary_of_the_method": "as §2"}, "Staphylococcus aureus [15]": {"system": "Staphylococcus aureus", "experiment": "Bactericidal activity against methicillin-resistant Staphylococcus aureus DM9808R assessed as log reduction in bacterial count up to 4 hrs by time kill assay", "type": "functional", "summary_of_the_method": "as §2"}, "Staphylococcus aureus [16]": {"system": "Staphylococcus aureus", "experiment": "Bactericidal activity against methicillin-resistant Staphylococcus aureus DM9808R assessed as log reduction in bacterial count at 2 times MIC up to 2 hrs by time kill assay", "type": "functional", "summary_of_the_method": "as §2"}, "Lipid bilayer [17]": {"system": "Lipid bilayer", "experiment": "Membrane permeabilization activity in DOPE/DOPG large unilamellar liposomes assessed as leakage of calcein at 1:8 compound to lipid ratio by fluorescence assay", "summary_of_the_method": "as §3"}, "[18]": {"experiment": "Cytotoxicity against human Corneal fibroblasts assessed cell viability at 30 uM after 24 hrs by Cell Titer-Glo luminescent assay", "type": "cell-based, Corneal fibroblast", "details": "read-out: Activity", "summary_of_the_method": "as §5"}, "Staphylococcus aureus [19]": {"system": "Staphylococcus aureus", "experiment": "Antibacterial activity against Staphylococcus aureus ATCC 29213 after 17 passages", "type": "functional"}, "[20]": {"experiment": "Cytotoxicity in human Corneal fibroblasts assessed as LDH release at 50 uM after 24 hrs", "type": "cell-based", "details": "corneal fibroblast", "summary_of_the_method": "as §4"}, "[21]": {"experiment": "Ratio of HC50 for New Zealand white rabbit RBC to MIC for methicillin-sensitive Staphylococcus aureus DM4583R", "summary_of_the_method": "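HC50 measured on fresh New Zealand white rabbit RBCs, washed three times in PBS, at 4% v/v final. Cells were incubated with 2-fold serial dilutions (DMF final 0.5%) at 37 °C for 1 h, then centrifuged. Supernatant absorbance was read at 576 nm, with PBS as 0% and 2% Triton X-100 as 100% lysis. HC50 is the concentration lysing 50% of cells, divided by MIC from broth microdilution.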"}, "Staphylococcus aureus [22]": {"system": "Staphylococcus aureus", "experiment": "Antibacterial activity against methicillin-resistant Staphylococcus aureus DB6506 after 24 hrs by broth microdilution method", "type": "functional", "details": "DB6506, 24 h", "summary_of_the_method": "as §1"}, "Staphylococcus aureus [23]": {"system": "Staphylococcus aureus", "experiment": "Antibacterial activity against Staphylococcus aureus ATCC 29213 infected in C57BL6 mouse keratitis model assessed as log reduction in bacterial burden at 0.5 % administered 4 times daily at 2 hrs interval for 1 day", "type": "functional", "summary_of_the_method": "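C57BL6 mice, 6–8 weeks, 20–30 g, four per group, anesthetized with ketamine/xylazine. Right cornea scratched (three 1 mm cuts), 10 μL of 6×10^8 CFU/mL S. aureus ATCC 29213 in PBS applied topically. From day 1, 0.5% drug in PBS (12 mM, pH 7.2) given 4 times at 2 h intervals. Corneas homogenized in 0.9% NaCl/0.25% BSA, diluted, plated in duplicate on TSA, 48 h at 35 °C.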"}, "Staphylococcus aureus [24]": {"system": "Staphylococcus aureus", "experiment": "Antibacterial activity against methicillin-sensitive Staphylococcus aureus DM4400R after 24 hrs by broth microdilution method", "type": "functional", "summary_of_the_method": "as §1"}}, "note": "Activity calls are given as the source filed them. The rule behind the calls is not given here."}
{"smiles": "COC(=O)[C@H](CCCNC(=N)N)NC(=O)COc1cc(O)c2c(=O)c(OCC(=O)N[C@@H](CCCNC(=N)N)C(=O)OC)c(-c3ccc(OC)cc3)oc2c1CC=C(C)C", "values": [{"measurement": "MIC", "setting": "Staphylococcus aureus [1]", "result": 1.9, "unit": "µM"}, {"measurement": "Activity", "setting": "Staphylococcus aureus [2]", "result": 3, "unit": "deltalog10CFU/ml"}, {"measurement": "Activity", "setting": "Lipid bilayer [3]", "result": 46, "unit": "%"}, {"measurement": "Activity", "setting": "Staphylococcus aureus [4]", "result": 3, "unit": "deltalog10CFU/ml"}, {"measurement": "Activity", "setting": "[5]", "result": -2.3, "unit": "%"}, {"measurement": "viability at 24 h, 100 µM", "setting": "[6]", "result": 57.7, "unit": "%"}, {"measurement": "Activity", "setting": "Staphylococcus aureus [7]", "result": "Active"}, {"measurement": "MIC", "setting": "Bacillus cereus", "result": 3.8, "unit": "µM"}, {"measurement": "MIC", "setting": "Staphylococcus aureus [8]", "result": 3.13, "unit": "µg/mL"}, {"measurement": "MIC", "setting": "Staphylococcus aureus [9]", "result": 3.8, "unit": "µM"}, {"measurement": "Activity", "setting": "[10]", "result": 18.62, "unit": "%"}, {"measurement": "MIC", "setting": "Staphylococcus aureus [11]", "result": 1.56, "unit": "µg/mL"}, {"measurement": "MIC", "setting": "Staphylococcus aureus [12]", "result": 3.13, "unit": "µg/mL"}, {"measurement": "MIC", "setting": "Staphylococcus aureus [13]", "result": 3.13, "unit": "µg/mL"}, {"measurement": "Activity", "setting": "Staphylococcus aureus [14]", "result": "Dose-dependent effect"}, {"measurement": "Activity", "setting": "Staphylococcus aureus [15]", "result": "Active"}, {"measurement": "Activity", "setting": "Staphylococcus aureus [16]", "result": 3, "unit": "deltalog10CFU/ml"}, {"measurement": "Activity", "setting": "Lipid bilayer [17]", "result": 53.5, "unit": "%"}, {"measurement": "viability at 24 h, 30 µM", "setting": "[18]", "result": 98.2, "unit": "%"}, {"measurement": "Activity", "setting": "Staphylococcus aureus [19]", "result": "Active"}, {"measurement": "Activity", "setting": "[20]", "result": 0.05, "unit": "%"}, {"measurement": "Ratio", "setting": "[21]", "result": "> 511"}, {"measurement": "MIC", "setting": "Staphylococcus aureus [22]", "result": 3.13, "unit": "µg/mL"}, {"measurement": "Activity", "setting": "Staphylococcus aureus [23]", "result": "Active"}, {"measurement": "MIC", "setting": "Staphylococcus aureus [24]", "result": 3.13, "unit": "µg/mL"}]}
